# Assay results of several laboratories.
# Compare with care: the assays were run in different laboratories.
# Read-out: cell growth or viability
Structure (SMILES),cell line,method,time,IC50
O=C(NO)c1ccc(NCc2cnc3ccccc3c2)cc1,LLC-PK1,,48 h,9.38 µM
NS(=O)(=O)c1ccc(-n2nc(C(=O)NN=Cc3cccnc3)cc2-c2ccccc2)cc1,HT-29,fluorescence,48 h,32.3 µM
O=c1c2cc(Cl)ccc2nc(-c2ccccc2)n1N=Cc1ccc(Br)cc1O,LLC-PK1,MTT,72 h,34.8 µM
COc1cc(C=NNC(=O)c2cc(-c3ccccc3)n(-c3ccc(S(N)(=O)=O)cc3)n2)cc(OC)c1OC,HT-29,fluorescence,48 h,26.3 µM
CC(=O)O[C@@H]1CC[C@@]2(C)[C@@H](CC[C@]3(C)[C@@H]2C(=O)C=C2[C@@H]4[C@@H](C)[C@H](C)CC[C@]4(C)CC[C@]23C)[C@@]1(C)C(=O)O,Caco-2,MTT,6 h,1.61 µM
CC(=NNC(=O)c1cc(-c2ccccc2)n(-c2ccc(S(N)(=O)=O)cc2)n1)c1ccc(Br)cc1,HT-29,fluorescence,48 h,37.2 µM
CC(C)N=c1cc2n(-c3ccc(Cl)cc3)c3ccccc3nc-2cc1Nc1ccc(Cl)cc1,Caco-2,MTT,24 h,23.3 µg/mL
O=C(NO)c1ccc(N2CCN(Cc3c[nH]c4ccccc34)CC2)cc1,LLC-PK1,,48 h,13.3 µM
COc1cccc2c1C(=O)c1c(O)c3c(c(O)c1C2=O)C[C@@](O)(C(=O)CO)C[C@@H]3O[C@H]1C[C@H](N)[C@H](O)[C@H](C)O1,SU-DHL-4,,96 h,0.00506 µM
O=c1c2cc(Cl)ccc2nc(-c2ccccc2)n1N=Cc1ccc(F)cc1,LLC-PK1,MTT,72 h,86.7 µM
C=CC(=O)N1CCC[C@@H](n2nc(-c3ccc(Oc4ccccc4)cc3)c3c(N)ncnc32)C1,SU-DHL-4,resazurin,72 h,0.454 µM
NS(=O)(=O)c1ccc(-n2nc(-c3nnc(S)o3)cc2-c2ccccc2)cc1,HT-29,fluorescence,48 h,39.4 µM
COc1ccc(C=Nn2c(-c3ccccc3)nc3ccc(Cl)cc3c2=O)cc1OC,LLC-PK1,MTT,72 h,462 µM
NS(=O)(=O)c1ccc(-n2nc(C(=O)NN=Cc3ccc(O)cc3)cc2-c2ccccc2)cc1,HT-29,fluorescence,48 h,19.7 µM
O=c1c2cc(Cl)ccc2nc(-c2ccccc2)n1N=Cc1ccco1,LLC-PK1,MTT,72 h,154 µM
Cc1ccc(S(=O)(=O)n2cc(CNc3ccc(C(=O)NO)cc3)c3ccccc32)cc1,LLC-PK1,,48 h,9.99 µM
CCOc1ccc(C=Nn2c(-c3ccccc3)nc3ccc(Cl)cc3c2=O)cc1O,LLC-PK1,MTT,72 h,342 µM
Cc1nn(-c2ccc(S(=O)(=O)N3CCN(C)CC3)cc2)c2nn3nnnc3nc12,HT-29,MTT,,0.08 µM
COc1ccc(C=NNC(=O)c2cc(-c3ccccc3)n(-c3ccc(S(N)(=O)=O)cc3)n2)cc1OC,HT-29,fluorescence,48 h,25.8 µM
CC(=O)O[C@H]1C(=O)[C@@]2(C)[C@H]([C@H](OC(=O)c3ccccc3)[C@]3(O)C[C@H](OC(=O)[C@H](O)[C@@H](NC(=O)c4ccccc4)c4ccccc4)C(C)=C1C3(C)C)[C@]1(OC(C)=O)CO[C@@H]1C[C@@H]2O,LLC-PK1,MTT,72 h,1.31 µM
